The values below come from ChEMBL document CHEMBL3352570, “ST7612AA1, a thioacetate-ω(γ-lactam carboxamide) derivative selected from a novel generation of oral HDAC inhibitors” (J Med Chem, 2014).

The subject of series [1] is NCI-H460. As to the kind of experiment: Cytotoxicity against human NCI-H460 cells after 24 hrs by SRB assay. Particulars: NCI-H460, 24 h. In kind it is functional, cell-based. The method in brief: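 NCI-H460 cells were grown in RPMI-1640 with L-glutamine, 10% heat-inactivated FCS and 50 μg/mL gentamicin. Cells were seeded at about 10% confluence and allowed to recover for 24 h. They were exposed to varying concentrations for 24 h, washed, then cultured a further 48 h. Surviving cells were measured by SRB. IC50 is the 50% reduction in cell number versus vehicle, from dose–response curve fitting; means of at least three experiments.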

Series [2] in a line: Cytotoxicity against human HCT116 cells after 24 hrs by SRB assay. In kind it is functional, cell-based. Particulars: HCT-116, 24 h. Put shortly:
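HCT116 cells were cultured in McCoy's 5A with L-glutamine, 10% heat-inactivated FCS and 50 μg/mL gentamicin. After seeding at about 10% confluence and a 24 h recovery, they received drug for 24 h. Drug was washed out and cells were incubated 48 h more before SRB staining. IC50 is the 50% cell-number reduction versus vehicle, from fitted dose–response curves; means of at least two experiments.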

The target in series [3] is Histone deacetylase. As to the kind of experiment: Inhibition of HDAC-mediated tubulin deacetylation in human NCI-H460 cells after 3 hrs by Western blot analysis. In kind it is cell-based. The method in brief: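 Cells (NCI-H460) were treated for 3 h with graded concentrations. The cytoplasmic fraction was collected after HNB/1% NP-40 lysis and centrifugation of nuclei at 2000g. This fraction was resolved by SDS-PAGE and probed for acetylated α-tubulin against α-tubulin and β-actin. Bands were detected by ECL and quantified by densitometry after normalization; IC50 fitted; means of at least two experiments.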

Series [4] addresses Histone deacetylase. Description: Inhibition of HDAC-mediated histone H4 deacetylation in human NCI-H460 cells after 3 hrs by Western blot analysis. The series is classed as cell-based. Put shortly: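 NCI-H460 cells were plated the day before and treated 3 h across a dose range. Cells were washed with DPBS containing 5 mM NaB and lysed in HNB buffer with 1% NP-40. Histones were acid-extracted from nuclei with 0.4 equiv/L H2SO4 and precipitated with acetone. Blots were probed for acetyl-H4 against total H4. Read-out was ECL and densitometry after normalization; IC50 fitted; means of at least two experiments.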
A general note: Immunoblotting shows a protein as a band on a membrane.

The nature of series [5]: Half life in human hepatocytes at 5 uM by LCMS/MS analysis. In kind it is ADME, cell-based, Hepatocyte. The method in brief: (§1)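 Incubation in human hepatocytes. […] Values are means of at least three experiments.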
Series [6] is described as follows: Intrinsic clearance in human hepatocytes assessed per million cells at 5 uM by LCMS/MS analysis. The series is classed as ADME, cell-based, Hepatocyte. The conditions noted are these: read-out: CLH. Put shortly: as §1
Series [7] can be described thus: Efflux ratio of permeability from apical to basolateral side to basolateral to apical side of human Caco2 cells. In kind it is ADME, cell-based. The conditions noted are these: caco-2. The method in brief:
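Caco-2 monolayers; the efflux ratio is flux in the apical-to-basolateral direction over flux in the basolateral-to-apical direction. Means of at least three experiments.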
A general note: Caco-2 monolayers are a common model of the intestinal barrier.

Series [8] in a line: Efflux ratio of permeability from apical to basolateral side to basolateral to apical side of human Caco2 cells in presence of digoxin. The series is classed as ADME, cell-based. Particulars: caco-2. The method in brief: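 Caco-2 AB/BA flux ratio measured with digoxin coincubated with test and reference compounds. Means of at least three experiments.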
Series [9] can be described thus: Antitumor activity against human HCT116 cells xenografted in athymic nude mouse assessed as tumor volume inhibition at 60 mg/kg, po qd for 5 days a week for 3 weeks. In kind it is functional. The conditions noted are these: HCT-116. Put shortly: (§2)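 Female athymic nude mice, 5–6 weeks old, were inoculated sc in the right flank with 5 × 10⁶ exponentially growing tumor cells per 100 μL. Oral dosing once daily began 3 days after tumor injection, in Solutol HS15 diluted 1/20 in water. Tumor volume inhibition was calculated as TVI% = 100 − [(mean TV treated/mean TV control) × 100].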
(In general: Xenograft models place foreign cells or tissue in a host animal.)

The test system of series [10] is A2780. Description: Antitumor activity against human A2780 cells xenografted in athymic nude mouse assessed as tumor volume inhibition at 60 mg/kg, po qd for 5 days a week for 3 weeks. The series is classed as functional. Particulars: in the assay text read “for 2 weeks” for “for 3 weeks”. Put shortly: as §2
The test system of series [11] is Mus musculus. As to the kind of experiment: Toxicity in human HCT116 cells xenografted athymic nude mouse assessed as body weight loss at 60 mg/kg, po qd for 5 days a week for 3 weeks. The series is classed as organism-based, HCT-116. Set-up: dose 60 mg/kg, route oral. Particulars: in vivo. Put shortly: (§3)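 Nude mice (female, athymic, 5–6 weeks) carried sc right-flank xenografts of 5 × 10⁶ cells per 100 μL. Oral treatment once daily started 3 days after inoculation.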

Series [12] concerns Mus musculus. As to the kind of experiment: Toxicity in human A2780 cells xenografted athymic nude mouse assessed as body weight loss at 60 mg/kg, po qd for 5 days a week for 3 weeks. The series is classed as organism-based. Set-up: dose 60 mg/kg, route oral. The conditions noted are these: in vivo, in the assay text read “for 2 weeks” for “for 3 weeks”. The method in brief:
as §3

Series [13] is described as follows: Solubility of the compound in Solutol HS15.
Series [14] has as its system Mus musculus. As to the kind of experiment: Toxicity in human A2780 cells xenografted athymic nude mouse assessed as body weight loss at 100 mg/kg, po qd for 5 days a week for 2 weeks. The series is classed as organism-based. Set-up: dose 100 mg/kg, route oral. Particulars: in vivo. Put shortly:
as §3

The nature of series [15]: Stability of the compound in aqueous solution at pH 7.4 after 24 hrs. The series is classed as physicochemical. Particulars: buffer, pH 7.4, 24 h. Put shortly: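 Stability in aqueous solution at pH 7.4 over 24 h.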
Series [16] is described as follows: Stability of the compound in aqueous solution at pH 1.2 after 3 hrs. The conditions noted are these: buffer, pH 1.2, 3 h.

As to `CC(=O)SCCCCC[C@H](NC(=O)[C@H]1CCC(=O)N1)C(=O)Nc1ccccc1`, the IC50 turned out to be 0.07 µM in series [1], 0.075 µM in [2], 0.2 µM in series [3] and 0.005 µM in series [4]. In series [5], this compound returned a half-life at 5 µM of 2.7 min. Further, in [6], the hepatocyte CLint at 5 µM was found to be 252 µL/min/1e6 cells. The figures for the Ratio in series [7] and in [8] were 6.9 and 4.2, respectively. The inhibition in vivo at 60 mg/kg in series [9] was 62%; in series [10] it was 89%. Further, the Activity in series [11] was 1%; in series [12], 7%. The solubility in series [13] was greater than 10000 µg/mL.

For `O=C(CCCCCCC(=O)Nc1ccccc1)NO` [VORINOSTAT], the half-life at 5 µM in series [5] was determined as 47.5 min. The hepatocyte CLint at 5 µM in series [6] came to 14.7 µL/min/1e6 cells. The Activity in series [14] is 4%. The Stability entry in series [15] and in series [16] was “Stable” each time.

Broadly, the IC50 is the concentration that inhibits the measured activity by half. Read a high IC50 as lower potency. For orientation: half-life means the time in which the quantity being followed falls by half. Broadly, the inhibition in vivo is the drop in the measured response relative to a control, in per cent. For orientation: solubility means the dissolved amount per volume that the medium holds.
